In ChEMBL document CHEMBL1129691, “Synthesis and structure-DNA binding relationship analysis of DNA triple-helix specific intercalators” (J Med Chem, 1996):

Tests used:
Nucleic Acid [1] = experiment: Temperature (delta Tm) for DNA triplex to duplex and single stranded transitions [Poly(dT.dA.dT) to Poly(dA.dT) and Poly(dT)]; format: nucleic-acid assay
Summary of the method: (§1)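 Thermal melting in PIPES buffer (0.01 M PIPES, 0.001 M EDTA, 0.2 M NaCl, pH 7.0). Duplex poly(dA·dT) and triplex poly(dT·dA·dT) are formed by adding DNA stock to buffer. Compound is added at a molar ratio of 0.3 per nucleic acid base (saturating). ΔTm = Tm(complex) − Tm(free DNA), estimated error ±0.5 °C.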

Nucleic Acid [2] = experiment: Temperature (delta Tm) for DNA duplex denaturation evaluated by thermal melting; format: nucleic-acid assay; summary of the method: as §1
[3] = PKa value of the N in quinoline ring is determined in 1-cm UV cell titreated with HCl or NaOH; format: physicochemical; conditions: buffer
Summary of the method: (§2)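 UV-monitored pH titration with HCl or NaOH. Sample is dihydrobromide salt or free base (0.01 mM) in nanopure water with NaCl (4 mM) and EDTA (0.1 mM). UV-vis spectra (220-450 nm) recorded after each addition. pH range spans at least 2 units either side of pKa, at least two points per pH unit. Absorbance at the wavelength of greatest change is normalized and plotted against pH.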

[4] = PKa value of the side chain terminal amino is determined in 1-cm UV cell titreated with HCl or NaOH; format: physicochemical; conditions: buffer; summary of the method: as §2

Row | Structure (SMILES) | ΔTm (Nucleic Acid [1]) | ΔTm (Nucleic Acid [2]) | pKa [3] | pKa [4]
1 | CN(C)CCN(C)C(=O)c1cc(-c2ccc3ccccc3c2)nc2ccccc12 | 2.1 °C | 0 °C | – | –
2 | CN1CCN(c2cc(-c3ccc4c(ccc5ccccc54)c3)nc3ccccc23)CC1 | 18.6 °C | 0.3 °C | – | –
3 | CNCCN(C)c1cc(-c2ccc3ccccc3c2)nc2ccccc12 | 24.1 °C | 0.2 °C | 6.2 | > 8
4 | Cc1ccc2cc(-c3cc(N4CCN(C)CC4)c4ccccc4n3)ccc2c1 | 15.5 °C | 0.4 °C | – | –
5 | CN1CCN(c2cc(-c3ccccc3)nc3ccccc23)CC1 | 3.2 °C | 0 °C | – | –
6 | CN(C)CCNc1cc(-c2ccc3ccccc3c2)nc2ccccc12 | 35.6 °C | 5.5 °C | 7.1 | > 8
7 | Cc1ccc2cc(-c3cc(N(C)CCN(C)C)c4ccccc4n3)ccc2c1 | 19 °C | 0.4 °C | – | –
8 | CN(C)CCNc1cc(-c2ccc3c(c2)Nc2ccccc2S3)nc2ccccc12 | 33.1 °C | 2.4 °C | – | –
9 | CN(C)CCNc1cc(-c2cccs2)nc2ccccc12 | 9.4 °C | 0.7 °C | – | –

Second part, the compound after the results:

Row | ΔTm (Nucleic Acid [1]) | ΔTm (Nucleic Acid [2]) | pKa [3] | pKa [4] | Structure (SMILES)
10 | 1.9 °C | 0.1 °C | – | – | CN(C)CCNc1cc(-c2cccc3ccccc23)nc2ccccc12
11 | 19.1 °C | 0.4 °C | 5.6 | > 8 | CN1CCN(c2cc(-c3ccc4ccccc4c3)nc3ccccc23)CC1
12 | 35.3 °C | 5.2 °C | – | – | CN(C)CCNc1cc(-c2ccc3c(ccc4ccccc43)c2)nc2ccccc12
13 | 32.9 °C | 2.2 °C | – | – | Cc1ccc2cc(-c3cc(NCCN(C)C)c4ccccc4n3)ccc2c1
14 | 18.6 °C | 0.2 °C | 4.4 | > 8 | CN(C)CCSc1cc(-c2ccc3ccccc3c2)nc2ccccc12
15 | 23 °C | 0.5 °C | – | – | CNCCN(C)c1cc(-c2ccc3cc(C)ccc3c2)nc2ccccc12
16 | 20.8 °C | 1.5 °C | – | – | CNCCN(C)c1cc(-c2ccc3c(c2)Nc2ccccc2S3)nc2ccccc12
17 | 3 °C | 0 °C | – | – | CN(C)CCN(C)c1cc(-c2cccs2)nc2ccccc12
18 | 11.9 °C | 0.3 °C | – | – | CN(C)CCNc1cc(-c2ccccc2)nc2ccccc12
